ChEMBL document CHEMBL3593160, “Orally active ghrelin receptor inverse agonists and their actions on a rat obesity model” (Bioorg Med Chem, 2015)
Activity calls are given as the source filed them. The rule behind the calls is not given here.

Key:
[1] = target: Growth hormone secretagogue receptor type 1 (Rattus norvegicus) (UniProt O08725); assay: Inverse agonist activity rat ghrelin receptor expressed in HEK293 cells by luciferase reporter gene assay relative to control; format: cell-based
Method in brief: (§1)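 HEK293 cells transiently transfected (about 5 h, Lipofectamine 2000) with rat ghrelinR vector (10 ng) and pNFAT-Luc (100 ng) per well. Compounds added in RPMI1640 with 0.1% dialyzed FBS and incubated overnight at 37 °C. Constitutive NFAT-luciferase signal read by luminescence; viability checked by AlamarBlue.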

Rattus norvegicus [2] = assay: Oral bioavailability in Sprague-Dawley rat at 10 mg/kg by LC/MS/MS method; format: ADME, organism-based; settings: in vivo
Method in brief: (§2)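 Non-fasted SD rats (n = 3/group) dosed 10 mg/kg orally or 1 mg/kg iv in 5% DMSO/10% HPCD in saline. Heparinized plasma sampled 0.08 (iv only) to 24 h. Parameters by noncompartmental analysis.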

[3] = target: T1, Growth hormone secretagogue receptor type 1 (Rattus norvegicus, UniProt O08725); assay: Displacement of [125I]human ghrelin from rat ghrelin receptor expressed in CHO cell membranes incubated for 30 mins by scintillation counting method
T1 sequence (O08725 whole entry): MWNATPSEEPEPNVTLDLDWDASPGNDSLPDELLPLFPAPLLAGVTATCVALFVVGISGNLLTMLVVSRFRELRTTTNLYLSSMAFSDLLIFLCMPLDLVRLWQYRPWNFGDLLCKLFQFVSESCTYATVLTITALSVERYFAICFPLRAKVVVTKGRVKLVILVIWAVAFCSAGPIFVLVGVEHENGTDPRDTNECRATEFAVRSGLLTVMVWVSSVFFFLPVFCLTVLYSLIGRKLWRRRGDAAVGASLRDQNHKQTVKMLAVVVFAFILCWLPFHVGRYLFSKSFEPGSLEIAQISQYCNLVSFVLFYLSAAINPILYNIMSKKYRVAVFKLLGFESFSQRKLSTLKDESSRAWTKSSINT
Method in brief: (§3)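 Membranes from CHO cells stably expressing rat or human ghrelinR (3.34 µg protein) incubated with 0.04 nM [125I]human ghrelin and varied compound concentrations for 30 min at room temperature. Buffer: 50 mM Hepes pH 7.5, 1 mM CaCl2, 5 mM MgCl2, 75 mM NaCl, 0.5% BSA. Membranes filtered and washed; bound radioactivity counted by scintillation.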

[4] = Ratio of drug concentration in brain of Sprague-Dawley rat model of high-fat diet-induced obesity at 30 mg/kg, po BID for 3 week to IC50 for displacement of [125I]human ghrelin from rat ghrelin receptor expressed in CHO cell membranes; format: organism-based; settings: in vivo, 504 h
Method in brief: (§4)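 Brain level estimated as mean plasma concentration (AUC0-24/24 h, day 1 of twice-daily oral dosing in HFD-obese SD rats) multiplied by the B/P ratio from normal rats. The ratio divides this by the binding IC50.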

[5] = Ratio of drug level in brain to plasma of Sprague-Dawley rat at 1 mg/kg, iv after 2 hrs by LC/MS/MS method; format: ADME, organism-based; settings: read-out: BPR
Rattus norvegicus [6] = assay: AUC (0 to 24 hrs) in Sprague-Dawley rat model of high-fat diet-induced obesity at 10 mg/kg, po BID for 3 weeks; format: ADME, organism-based; parameters: dose 10 mg/kg, time < 24 hr, route oral; settings: in vivo
Method in brief: (§5)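 Male SD rats fed 60% fat diet for 10 weeks, habituated to oral vehicle dosing for 3 weeks. Compound given orally as a suspension in 0.5% hydroxypropyl cellulose at 9:30 am and 6:00 pm. Plasma levels measured on the first dosing day. AUC0-24 from these levels; mean plasma concentration = AUC0-24/24 h.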

[7] = target: Growth hormone secretagogue receptor type 1 (Rattus norvegicus) (UniProt O08725); assay: Antagonist activity at ghrelin receptor in Sprague-Dawley rat primary pituitary cells assessed as inhibition of ghrelin-induced growth hormone secretion incubated for 15 mins by ELISA method relative to control; format: cell-based; settings: Pituitary gland cell
Method in brief: (§6)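 SD rat (6–8 weeks, male) anterior pituitary cells dispersed with collagenase and papain and cultured 2 days. Cells preincubated 1.5 h in HBSS with 1% BSA, 0.25% glucose and 25 mM HEPES, then treated 15 min at 37 °C with 1 nM ghrelin present. GH in supernatant measured by ELISA. Inhibition = (C−E)/C×100.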

[8] = Protein binding in human plasma at 10 uM incubated for 4 hrs by equilibrium dialysis; format: ADME, cell-free; settings: read-out: PPB
Method in brief: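 10 µM compound in human plasma dialysed against DPBS pH 7.4 for 4 h at 37 °C by rapid equilibrium dialysis. Plasma and buffer fractions acetonitrile-extracted and quantified by LC/MS/MS.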

Rattus norvegicus [9] = assay: Inhibition of total calorie intake in Sprague-Dawley rat model of high-fat diet-induced obesity at 10 mg/kg, po BID 3 weeks; format: functional, organism-based; settings: in the assay text read “14 days” for “3 weeks”
Method in brief: (§7)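 Male SD rats given a 60% fat diet for 10 weeks, habituated 3 weeks to oral vehicle, and randomized to vehicle, treatment or pair-fed groups. Oral dosing twice daily (9:30 am, 6:00 pm) as a 0.5% hydroxypropyl cellulose suspension. Body weight and daily food intake recorded before the morning dose. Pair-fed rats got the previous day's treated-group mean intake plus vehicle.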

[10] = Ratio of free plasma concentration in Sprague-Dawley rat model of high-fat diet-induced obesity at 10 mg/kg, po BID for 3 week to IC50 for displacement of [125I]human ghrelin from rat ghrelin receptor expressed in CHO cell membranes; format: organism-based; settings: in vivo, 504 h
Method in brief: (§8)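 Free concentration = total concentration × free fraction from human plasma protein binding by equilibrium dialysis. Plasma level is AUC0-24/24 h on day 1 of twice-daily oral dosing in HFD-obese SD rats. Brain level is plasma × B/P ratio from normal rats. Each is divided by the binding IC50.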

Rattus norvegicus [11] = assay: Inhibition of total calorie intake in Sprague-Dawley rat model of high-fat diet-induced obesity at 30 mg/kg, po BID 3 weeks; format: functional, organism-based; settings: in the assay text read “14 days” for “3 weeks”; method in brief: as §7
[12] = Ratio of drug concentration in brain of Sprague-Dawley rat model of high-fat diet-induced obesity at 10 mg/kg, po BID for 3 week to IC50 for displacement of [125I]human ghrelin from rat ghrelin receptor expressed in CHO cell membranes; format: organism-based; settings: in vivo, 504 h; method in brief: as §4
[13] = Plasma concentration in Sprague-Dawley rat model of high-fat diet-induced obesity at 10 mg/kg, po BID for 3 weeks; format: ADME, organism-based; method in brief: as §5
[14] = Ratio of free drug concentration in brain of Sprague-Dawley rat model of high-fat diet-induced obesity at 10 mg/kg, po BID for 3 week to IC50 for displacement of [125I]human ghrelin from rat ghrelin receptor expressed in CHO cell membranes; format: organism-based; settings: in vivo, 504 h; method in brief: as §8
[15] = target: T1, Growth hormone secretagogue receptor type 1; assay: Inverse agonist activity rat ghrelin receptor expressed in HEK293 cells by luciferase reporter gene assay; format: cell-based; method in brief: as §1
[16] = target: T1, Growth hormone secretagogue receptor type 1; assay: Antagonist activity at ghrelin receptor in Sprague-Dawley rat primary pituitary cells assessed as inhibition of ghrelin-induced growth hormone secretion incubated for 15 mins by ELISA method; format: cell-based, Pituitary gland cell; method in brief: as §6
[17] = Ratio of free plasma concentration in Sprague-Dawley rat model of high-fat diet-induced obesity at 30 mg/kg, po BID for 3 week to IC50 for displacement of [125I]human ghrelin from rat ghrelin receptor expressed in CHO cell membranes; format: organism-based; settings: in vivo, 504 h; method in brief: as §8
[18] = target: T1, Growth hormone secretagogue receptor type 1; assay: Antagonist activity at rat ghrelin receptor expressed in CHO cells assessed as blocking of human ghrelin-induced response by FLIPR based intracellular Ca2+ mobilization assay; format: functional, cell-based
Method in brief: (§9)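 CHO cells stably expressing rat ghrelinR, loaded with Calcium 3 dye for 2.5 h at room temperature in HBSS with 20 mM Hepes, 2.5 mM probenecid and 1 mg/mL BSA. Compound added, then 1 nM human ghrelin. Response taken as peak fluorescence minus basal.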

Rattus norvegicus [19] = assay: Total clearance in Sprague-Dawley rat at 1 mg/kg, iv by LC/MS/MS method; format: ADME, organism-based; settings: in vivo; method in brief: as §2
[20] = Ratio of plasma concentration in Sprague-Dawley rat model of high-fat diet-induced obesity at 10 mg/kg, po BID for 3 week to IC50 for displacement of [125I]human ghrelin from rat ghrelin receptor expressed in CHO cell membranes; format: organism-based; settings: in vivo, 504 h
Method in brief: (§10)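 Mean plasma concentration (AUC0-24/24 h, day 1 of twice-daily oral dosing in HFD-obese SD rats) divided by the binding IC50.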

[21] = Drug concentration in brain of Sprague-Dawley rat model of high-fat diet-induced obesity at 10 mg/kg, po BID for 3 weeks; format: ADME, organism-based; settings: read-out: Drug uptake; method in brief: as §4
[22] = target: Growth hormone secretagogue receptor type 1 (Homo sapiens, UniProt Q92847); assay: Displacement of [125I]human ghrelin from human ghrelin receptor expressed in CHO cell membranes incubated for 30 mins by scintillation counting method; method in brief: as §3
Sequence of Growth hormone secretagogue receptor type 1 (Homo sapiens, UniProt Q92847) (Q92847 whole entry): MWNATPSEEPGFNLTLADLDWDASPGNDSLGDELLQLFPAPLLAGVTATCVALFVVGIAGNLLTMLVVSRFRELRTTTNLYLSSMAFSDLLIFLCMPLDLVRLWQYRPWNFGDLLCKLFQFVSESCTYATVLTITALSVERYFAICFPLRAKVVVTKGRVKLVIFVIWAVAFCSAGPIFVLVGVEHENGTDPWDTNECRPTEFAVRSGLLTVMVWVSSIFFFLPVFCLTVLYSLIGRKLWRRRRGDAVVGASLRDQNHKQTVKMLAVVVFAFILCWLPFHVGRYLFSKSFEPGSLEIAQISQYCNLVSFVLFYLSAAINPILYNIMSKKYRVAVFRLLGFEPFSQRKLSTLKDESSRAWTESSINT

[23] = AUC (0 to 24 hrs) in Sprague-Dawley rat model of high-fat diet-induced obesity at 30 mg/kg, po BID for 3 weeks; format: ADME, organism-based; parameters: time < 24 hr, dose 30 mg/kg, route oral; settings: in vivo; method in brief: as §5
[24] = Plasma concentration in Sprague-Dawley rat model of high-fat diet-induced obesity at 30 mg/kg, po BID for 3 weeks; format: ADME, organism-based; method in brief: as §5
[25] = Drug concentration in brain of Sprague-Dawley rat model of high-fat diet-induced obesity at 30 mg/kg, po BID for 3 weeks; format: ADME, organism-based; settings: read-out: Drug uptake; method in brief: as §4
[26] = target: Growth hormone secretagogue receptor type 1 (Rattus norvegicus) (UniProt O08725); assay: Antagonist activity at rat ghrelin receptor expressed in CHO cells assessed as blocking of human ghrelin-induced response by FLIPR based intracellular Ca2+ mobilization assay relative to control; format: functional, cell-based; method in brief: as §9
[27] = Ratio of free drug concentration in brain of Sprague-Dawley rat model of high-fat diet-induced obesity at 30 mg/kg, po BID for 3 week to IC50 for displacement of [125I]human ghrelin from rat ghrelin receptor expressed in CHO cell membranes; format: organism-based; settings: in vivo, 504 h; method in brief: as §8
Liver microsome = assay: Metabolic stability in human liver microsomes assessed as metabolic rate at 1 uM incubated for 30 mins in presence of NADPH by LC/MS/MS method; format: ADME; settings: 0.5 h
[28] = Ratio of plasma concentration in Sprague-Dawley rat model of high-fat diet-induced obesity at 30 mg/kg, po BID for 3 week to IC50 for displacement of [125I]human ghrelin from rat ghrelin receptor expressed in CHO cell membranes; format: organism-based; settings: in vivo, 504 h; method in brief: as §10
Rattus norvegicus [29] = assay: Inhibition of daily weight gain in Sprague-Dawley rat model of high-fat diet-induced obesity at 30 mg/kg, po BID for14 days; format: functional, organism-based; method in brief: as §7
[30] = Total clearance in ICR mouse by LC/MS/MS method; format: ADME, organism-based; settings: in vivo
[31] = Oral bioavailability in ICR mouse by LC/MS/MS method; format: ADME, organism-based; settings: in vivo

Sequence of Growth hormone secretagogue receptor type 1 (Rattus norvegicus) (O08725 whole entry): as the sequence (O08725 whole entry) above

Efficacy [1] [%] | F (Rattus norvegicus [2]) [%] | IC50 [3] [nM] | Ratio [4] | Kp at 2 h [5] | AUC (Rattus norvegicus [6]) [ng·h/mL] | Efficacy [7] [%] | fraction unbound at 4 h, 10 µM [8] | Ratio [10] | Ratio [12] | concentration at 504 h [13] [nM] | Ratio [14] | IC50 [15] [nM] | IC50 [16] [nM] | IC50 [18] [nM] | IC50 [22] [nM] | Efficacy [26] [%] | Drug metabolism (Liver microsome) [pmol/min/mg] | SMILES | inhibition (Rattus norvegicus [9]) | inhibition (Rattus norvegicus [11]) | also measured
> 95 | 46.4 | 6.6 | 58 | 0.07 | 24901 | > 95 | 0.01 | 2.9 | 19 | 1890 | 0.2 | 26 | 36.2 | 34 | 3 | > 95 | 81 | COc1ccc(CNC(=O)c2cc(C#CC(C)(C)NC(C)=O)cnc2NCc2ccc3c(c2)OCO3)cc1Cl | inactive | inactive | Ratio [17]: 8.6; CL (Rattus norvegicus [19]): 27.8 mL/min/kg; Ratio [20]: 286; concentration at 504 h [21]: 132 nM; AUC at 24 h [23]: 74700 ng·h/mL; concentration at 504 h [24]: 5670 nM; concentration at 504 h [25]: 370 nM; Ratio [27]: 0.6; Ratio [28]: 859
> 95 | 23.8 | 0.28 | 203 | 0.21 | 1105 | > 95 | 0.01 | 3.2 | 68 | 91 | 0.7 | 5.4 | 11.6 | 13 | 0.44 | > 95 | 103 | Cc1ccc(CNC(=O)c2cc(C#CC(C)(C)O)cnc2NCc2ccc3c(c2)OCO3)cc1C(F)F | inactive | inactive | inhibition (Rattus norvegicus [29]): Active; Ratio [17]: 97; CL (Rattus norvegicus [19]): 12.3 mL/min/kg; Ratio [20]: 324; concentration at 504 h [21]: 19 nM; AUC at 24 h [23]: 3310 ng·h/mL; concentration at 504 h [24]: 272 nM; concentration at 504 h [25]: 57 nM; Ratio [27]: 2; Ratio [28]: 972
> 95 |  | 5.6 |  |  |  | > 95 |  |  |  |  |  | 9.8 | 32.8 | 100 | 0.3 | > 95 | 39 | COc1ccc(CNC(=O)c2cc(C3=C[C@@H]4CC[C@H](C3)N4C(C)=O)cnc2NCc2ccc3c(c2)OCO3)cc1Cl |  |  | clearance [30]: 180 mL/min/kg; bioavailability [31]: 7.2%
